For data set [1] the following is noted: cited from earlier work.
For data set [2], the system named is TH positive neurons in the SNpc. The settings on record: intraperitoneal injection; cited from earlier work.
In a further data set the target is CYP P450 2D6 (Homo sapiens, UniProt P10635). Nature of the data set: P450 inhibition 2D6. Format: in vitro ADME. The settings on record: read-out: IC50 CYP450 2D6.
A short description of data set [3]: Mouse brain penetration time course. The class given is in vivo, C57Bl6 mice. The settings on record: mice, single oral dose 30 mg/kg.
The test system of data set [4] is p-c-jun in TH-positive neurons of the SNpc. Briefly: Immunohistochemistry for TH and p-c-jun after MPTP. The class given is in vivo, C57BL/6J mice. The settings on record: single oral dose 30 mg/kg, seven hr. In short, it runs like this: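 The test compound was given orally 30 min before repeated i.p. MPTP-HCl (2 h intervals) to male C57BL/6J mice, which were killed 7 h after the first MPTP dose; three mice per group. 16 μm SN sections (bregma −3.0) were incubated overnight at 4 °C with sheep anti-TH (1:50) and rabbit anti-p-c-jun Ser73 (1:100), then 2 h with Alexa 594/488 secondaries (1:500). DAPI was used for normalisation. TH+ neurons with nuclear p-c-jun were counted.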

In data set [5] the test system is c-jun phosphorylation in ventral midbrain. Briefly: Western blot for phospho-c-jun after MPTP. The class given is in vivo, C57BL/6J mice. The settings on record: MPTP-treated mice, 20 mg/kg oral. In short, it runs like this:
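Mice received the test compound orally 30 min before the first i.p. MPTP-HCl dose and were killed 7 h after that dose; two saline, three MPTP and two MPTP+compound mice. Ventral midbrain was dissected and lysed, and 30 μg nuclear-fraction protein was immunoblotted for phospho-c-jun.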
For orientation: A western blot detects proteins with antibodies after separation by electrophoresis.

Data set [6] relates to striatal catecholamine levels. Nature of the data set: Striatal dopamine, DOPAC and HVA levels after MPTP. Format: in vivo, C57BL/6J mice. The settings on record: MPTP-treated mice, 30 mg/kg, 7 days.
The target in the next data set is CYP P450 3A4 (Homo sapiens, UniProt P08684). The settings on record: read-out: IC50 CYP450 3A4.
Data set [7] concerns the target monoamine oxidase A (MAO-A) (Homo sapiens, UniProt P21397). Nature of the data set: MAO-A inhibition. Format: biochemical. The settings on record: read-out: IC50 MAO-A.
The target in a further data set is CYP P450 2E1 (Homo sapiens, UniProt P05181). Briefly: P450 inhibition 2E1. The class given is in vitro ADME. The settings on record: read-out: IC50 CYP450 2E1.
Data set [8] concerns the target monoamine oxidase B (MAO-B) (Homo sapiens, UniProt P27338). Briefly: MAO-B inhibition. Format: biochemical. The settings on record: read-out: IC50 MAO-B.
Data set [9] has as its target Leucine Rich repeat Kinase 2 (LRRK2) (Homo sapiens, UniProt Q5S007). Briefly: LRRK2 inhibition. The class given is biochemical. The settings on record: up to 10 μM.
In another data set the target is TYK2 (Homo sapiens, UniProt P29597). Nature of the data set: Ambit kinase panel screen, TYK2. The class given is binding. The settings on record: suggested from Ambit panel at 3 μM.
For a further data set, the system named is 347 kinases. Nature of the data set: Ambit kinase panel screen. The class given is binding. The settings on record: 3 μM.
A further data set deals with KIT (Homo sapiens, UniProt P10721). Briefly: Ambit kinase panel screen, KIT. Format: binding. The settings on record: suggested from Ambit panel at 3 μM.
A further data set concerns the target KIT V559D (Homo sapiens, UniProt P10721, V559D). Briefly: Ambit kinase panel screen, KIT V559D. The settings on record: suggested from Ambit panel at 3 μM. Format: binding.
The subject of data set [10] is primary mesencephalic dopaminergic neurons exposed to MPP+. Format: cell-based, Sprague Dawley rat. The settings on record: for neuroprotective effect (TH-positive neurons): 10 μM MPP+ for 48 hr. In outline:
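Ventral mesencephalon from E14 Sprague-Dawley rat embryos was trypsinised (0.25%, 5 min, 37 °C) and triturated. Cells were plated at 200 000/well on poly-D-lysine/laminin in DMEM/10% HIFBS, then switched after 2 h to SATO selection medium for 5 days with daily changes. Test compound (10–1000 nM) was added 15 min before 10 μM MPP+, with 48 h at 37 °C/5% CO2. Cells were fixed in 4% PFA and TH+ neurons counted blinded. Four wells per concentration, three biological replicates; one-way ANOVA.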

The subject of data set [11] is p-c-jun in substantia nigra tissue lysate. Nature of the data set: ELISA for p-c-jun target modulation after MPTP. Format: in vivo, C57BL/6J mice. The settings on record: MPTP-treated mice. In short, it runs like this:
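Male C57BL/6J mice (11 weeks, 25–30 g) got the test compound orally 30 min before the first of repeated i.p. MPTP-HCl doses given at 2 h intervals, and were killed 7 h after the first MPTP dose. SN nuclear extracts were made with protease and phosphatase inhibitors and protein was measured by BCA. Phospho-c-jun Ser63 in 30 μg protein was read by ELISA in duplicate against a recombinant p-c-jun standard curve. Groups were compared by two-tailed unpaired t test.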
A general note: In an ELISA, binding on a coated surface is turned into a signal by an enzyme label.

A further data set concerns the target CYP P450 2C9 (Homo sapiens, UniProt P11712). The settings on record: read-out: IC50 CYP450 2C9.
In a further data set the target is CYP P450 2B6 (Homo sapiens, UniProt P20813). Briefly: P450 inhibition 2B6. The settings on record: read-out: IC50 CYP450 2B6. Format: in vitro ADME.
The nature of data set [12]: Plasma protein binding, mouse. Format: in vitro ADME.
The next data set concerns the target P-glycoprotein (PGP) (Homo sapiens, UniProt P08183). Briefly: P-glycoprotein substrate assessment. The class given is in vitro ADME.
Data set [13] can be described thus: Plasma protein binding, human. Format: in vitro ADME.
A further data set concerns the target G2019S LRRK2 (Homo sapiens, UniProt Q5S007, G2019S). Briefly: G2019S LRRK2 inhibition. The class given is biochemical. The settings on record: up to 10 μM.
In another data set the target is PDGFR-β (Homo sapiens, UniProt P09619). Briefly: Ambit kinase panel screen, PDGFR-β. The class given is binding. The settings on record: suggested from Ambit panel at 3 μM.
Another data set has as its target CYP P450 1A2 (Homo sapiens, UniProt P05177). Nature of the data set: P450 inhibition 1A2. The settings on record: read-out: IC50 CYP450 1A2. The class given is in vitro ADME.
For the next data set, the target named is CYP P450 2C19 (Homo sapiens, UniProt P33261). The settings on record: read-out: IC50 CYP450 2C19.
The target in the next data set is CYP P450 2A6 (Homo sapiens, UniProt P11509). Briefly: P450 inhibition 2A6. Format: in vitro ADME. The settings on record: read-out: IC50 CYP450 2A6.
The nature of data set [14]: Microsomal stability, mouse. The settings on record: mouse liver microsomes. The class given is in vitro ADME. Background: Liver microsomes are a subcellular fraction often used to study metabolism.
The nature of a further data set: Rat pharmacokinetics. The class given is in vivo, Sprague-Dawley rats. The settings on record: rats. In outline: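 Sprague-Dawley rats (n = 3) were dosed 1 mg/kg i.v. or 2 mg/kg by oral gavage. Blood was drawn into EDTA at 5, 15 and 30 min and at 1, 2, 4, 6 and 8 h. Plasma proteins were precipitated with acetonitrile and the test compound quantified by LC-MS/MS. Noncompartmental analysis gave CL, oral bioavailability, Cmax, AUC, t1/2 and Vd.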

Data set [15] in a line: Microsomal stability, rat. The settings on record: rat liver microsomes. Format: in vitro ADME.
Data set [16] can be described thus: Microsomal stability, human. The class given is in vitro ADME. The settings on record: human liver microsomes.
A further data set has as its target CYP P450 2C8 (Homo sapiens, UniProt P10632). Nature of the data set: P450 inhibition 2C8. The settings on record: read-out: IC50 CYP450 2C8. Format: in vitro ADME.
Data set [17] in a line: Plasma protein binding, rat. Format: in vitro ADME.
Data set [18] can be described thus: Plasma protein binding, monkey. Format: in vitro ADME.
For data set [19] the following is noted: cited from earlier work. The source holds these as a separate data set.

Each structure is given as a SMILES string. Where two headings read alike, the source gives them in different places.

Sequence of TYK2 (P29597 whole entry): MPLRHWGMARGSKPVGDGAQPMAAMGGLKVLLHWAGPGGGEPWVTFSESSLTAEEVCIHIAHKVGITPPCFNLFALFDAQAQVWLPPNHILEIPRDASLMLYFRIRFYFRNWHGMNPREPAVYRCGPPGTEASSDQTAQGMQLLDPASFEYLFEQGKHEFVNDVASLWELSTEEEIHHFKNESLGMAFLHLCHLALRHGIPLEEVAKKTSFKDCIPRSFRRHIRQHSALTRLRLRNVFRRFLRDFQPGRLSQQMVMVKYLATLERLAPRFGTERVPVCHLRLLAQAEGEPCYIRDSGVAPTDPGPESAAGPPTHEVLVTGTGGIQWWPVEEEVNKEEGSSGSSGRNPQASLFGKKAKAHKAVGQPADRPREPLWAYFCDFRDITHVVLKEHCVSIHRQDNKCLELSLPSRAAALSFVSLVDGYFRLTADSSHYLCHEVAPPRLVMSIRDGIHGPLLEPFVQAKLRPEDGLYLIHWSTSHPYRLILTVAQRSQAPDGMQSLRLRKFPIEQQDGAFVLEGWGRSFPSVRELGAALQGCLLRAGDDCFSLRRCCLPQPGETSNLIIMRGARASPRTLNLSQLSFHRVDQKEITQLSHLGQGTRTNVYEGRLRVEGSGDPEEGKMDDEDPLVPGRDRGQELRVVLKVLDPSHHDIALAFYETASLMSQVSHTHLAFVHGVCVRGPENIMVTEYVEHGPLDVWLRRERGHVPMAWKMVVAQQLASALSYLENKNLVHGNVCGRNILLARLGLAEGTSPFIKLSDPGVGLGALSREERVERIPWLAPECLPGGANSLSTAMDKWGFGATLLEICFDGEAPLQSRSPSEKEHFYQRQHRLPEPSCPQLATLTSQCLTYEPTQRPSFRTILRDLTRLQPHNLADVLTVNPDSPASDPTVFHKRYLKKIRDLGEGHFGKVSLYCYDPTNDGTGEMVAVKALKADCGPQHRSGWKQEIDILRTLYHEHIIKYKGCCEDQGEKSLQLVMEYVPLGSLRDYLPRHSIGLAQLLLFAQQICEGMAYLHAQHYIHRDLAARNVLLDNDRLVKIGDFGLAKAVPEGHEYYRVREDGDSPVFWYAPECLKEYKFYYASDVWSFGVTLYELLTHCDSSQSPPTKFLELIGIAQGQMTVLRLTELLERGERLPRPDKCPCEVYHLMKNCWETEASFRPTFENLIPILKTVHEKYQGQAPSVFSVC
Sequence of CYP P450 2C8 (P10632 whole entry): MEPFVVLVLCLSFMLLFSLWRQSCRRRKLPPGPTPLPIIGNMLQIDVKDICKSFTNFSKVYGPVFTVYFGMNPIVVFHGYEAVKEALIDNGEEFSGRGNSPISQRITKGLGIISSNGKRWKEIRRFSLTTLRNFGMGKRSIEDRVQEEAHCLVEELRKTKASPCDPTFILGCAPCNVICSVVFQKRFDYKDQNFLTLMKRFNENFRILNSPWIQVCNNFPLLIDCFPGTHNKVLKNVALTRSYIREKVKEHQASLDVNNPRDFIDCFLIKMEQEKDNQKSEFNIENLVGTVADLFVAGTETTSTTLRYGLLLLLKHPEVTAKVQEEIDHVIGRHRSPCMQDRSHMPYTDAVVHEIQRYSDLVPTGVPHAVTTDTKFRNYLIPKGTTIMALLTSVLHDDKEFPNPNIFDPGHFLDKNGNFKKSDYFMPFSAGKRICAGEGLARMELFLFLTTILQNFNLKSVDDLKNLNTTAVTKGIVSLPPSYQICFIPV
Sequence of monoamine oxidase A (MAO-A) (P21397 whole entry, species assumed): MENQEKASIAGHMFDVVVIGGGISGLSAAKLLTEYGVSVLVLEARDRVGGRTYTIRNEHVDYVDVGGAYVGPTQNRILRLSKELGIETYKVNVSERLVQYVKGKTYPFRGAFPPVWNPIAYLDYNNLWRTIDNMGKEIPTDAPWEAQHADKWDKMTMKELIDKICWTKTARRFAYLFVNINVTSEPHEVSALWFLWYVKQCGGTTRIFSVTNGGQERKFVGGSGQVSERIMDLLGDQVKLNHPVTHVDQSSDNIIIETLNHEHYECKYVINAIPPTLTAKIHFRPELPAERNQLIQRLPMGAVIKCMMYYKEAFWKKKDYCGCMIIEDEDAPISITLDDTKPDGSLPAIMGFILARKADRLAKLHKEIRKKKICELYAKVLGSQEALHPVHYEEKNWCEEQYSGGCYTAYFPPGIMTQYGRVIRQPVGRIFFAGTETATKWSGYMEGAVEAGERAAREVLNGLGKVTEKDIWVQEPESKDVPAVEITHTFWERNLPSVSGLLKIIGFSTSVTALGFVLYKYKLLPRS
Sequence of G2019S LRRK2 (Q5S007 whole entry G2019S): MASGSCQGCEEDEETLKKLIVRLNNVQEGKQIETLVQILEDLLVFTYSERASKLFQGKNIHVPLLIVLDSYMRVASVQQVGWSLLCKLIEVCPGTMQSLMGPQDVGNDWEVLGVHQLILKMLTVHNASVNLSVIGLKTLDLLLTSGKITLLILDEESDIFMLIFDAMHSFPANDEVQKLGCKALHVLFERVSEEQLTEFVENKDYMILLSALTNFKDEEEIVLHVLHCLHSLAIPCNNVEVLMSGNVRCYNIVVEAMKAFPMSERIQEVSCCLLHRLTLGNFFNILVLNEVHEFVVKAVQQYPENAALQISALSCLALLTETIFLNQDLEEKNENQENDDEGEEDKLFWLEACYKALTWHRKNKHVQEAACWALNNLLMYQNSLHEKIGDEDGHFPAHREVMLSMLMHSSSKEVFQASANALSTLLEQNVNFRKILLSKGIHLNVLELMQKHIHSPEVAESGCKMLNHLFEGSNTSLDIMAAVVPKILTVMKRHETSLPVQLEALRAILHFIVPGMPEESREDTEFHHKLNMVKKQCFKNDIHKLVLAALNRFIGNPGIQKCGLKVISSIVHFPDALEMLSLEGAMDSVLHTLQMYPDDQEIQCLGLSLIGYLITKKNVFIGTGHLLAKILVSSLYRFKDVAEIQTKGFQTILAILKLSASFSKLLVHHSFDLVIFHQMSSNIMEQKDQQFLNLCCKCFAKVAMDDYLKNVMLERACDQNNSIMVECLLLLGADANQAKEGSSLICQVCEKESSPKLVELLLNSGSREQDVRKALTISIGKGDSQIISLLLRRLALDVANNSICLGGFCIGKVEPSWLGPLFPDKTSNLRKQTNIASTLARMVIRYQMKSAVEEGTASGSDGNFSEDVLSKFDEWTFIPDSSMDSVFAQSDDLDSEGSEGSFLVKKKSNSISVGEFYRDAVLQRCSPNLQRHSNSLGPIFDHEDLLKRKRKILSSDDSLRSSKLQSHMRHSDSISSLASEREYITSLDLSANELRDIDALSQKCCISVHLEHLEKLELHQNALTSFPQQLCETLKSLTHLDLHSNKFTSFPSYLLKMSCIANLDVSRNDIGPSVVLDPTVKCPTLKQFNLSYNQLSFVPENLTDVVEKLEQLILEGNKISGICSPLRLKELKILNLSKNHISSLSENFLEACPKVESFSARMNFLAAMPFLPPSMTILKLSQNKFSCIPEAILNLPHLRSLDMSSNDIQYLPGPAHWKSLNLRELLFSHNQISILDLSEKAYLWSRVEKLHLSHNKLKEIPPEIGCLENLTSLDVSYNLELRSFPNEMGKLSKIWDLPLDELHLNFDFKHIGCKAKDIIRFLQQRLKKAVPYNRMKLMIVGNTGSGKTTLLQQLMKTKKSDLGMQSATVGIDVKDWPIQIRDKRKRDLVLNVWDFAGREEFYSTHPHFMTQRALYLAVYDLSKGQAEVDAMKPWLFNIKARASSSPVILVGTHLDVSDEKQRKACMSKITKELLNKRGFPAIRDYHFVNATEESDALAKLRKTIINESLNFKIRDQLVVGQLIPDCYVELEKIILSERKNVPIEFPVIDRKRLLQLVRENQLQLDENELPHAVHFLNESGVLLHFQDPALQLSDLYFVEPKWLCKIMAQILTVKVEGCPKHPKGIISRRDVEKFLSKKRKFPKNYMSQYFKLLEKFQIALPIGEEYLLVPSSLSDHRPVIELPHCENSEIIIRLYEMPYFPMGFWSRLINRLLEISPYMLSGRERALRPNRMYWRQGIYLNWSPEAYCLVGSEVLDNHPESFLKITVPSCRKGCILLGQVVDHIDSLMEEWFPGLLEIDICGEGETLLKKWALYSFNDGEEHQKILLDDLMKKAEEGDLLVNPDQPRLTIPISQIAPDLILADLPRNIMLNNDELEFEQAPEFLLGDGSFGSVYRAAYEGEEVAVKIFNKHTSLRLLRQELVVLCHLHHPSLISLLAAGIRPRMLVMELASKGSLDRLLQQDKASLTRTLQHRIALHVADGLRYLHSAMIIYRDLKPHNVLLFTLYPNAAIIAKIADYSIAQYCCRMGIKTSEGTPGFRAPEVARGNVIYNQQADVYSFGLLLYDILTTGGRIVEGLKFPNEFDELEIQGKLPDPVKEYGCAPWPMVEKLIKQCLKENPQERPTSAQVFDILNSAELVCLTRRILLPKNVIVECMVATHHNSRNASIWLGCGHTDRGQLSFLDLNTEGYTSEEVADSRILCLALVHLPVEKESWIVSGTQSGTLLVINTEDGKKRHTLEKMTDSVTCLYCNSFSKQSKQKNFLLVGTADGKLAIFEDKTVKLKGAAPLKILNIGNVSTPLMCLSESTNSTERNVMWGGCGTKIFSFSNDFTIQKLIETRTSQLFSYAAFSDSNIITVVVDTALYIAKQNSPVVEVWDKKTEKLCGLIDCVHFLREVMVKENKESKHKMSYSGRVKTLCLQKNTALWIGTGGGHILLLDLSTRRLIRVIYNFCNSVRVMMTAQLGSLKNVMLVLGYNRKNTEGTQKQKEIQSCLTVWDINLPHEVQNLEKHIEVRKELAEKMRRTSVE
Sequence of Leucine Rich repeat Kinase 2 (LRRK2) (Q5S007 whole entry): as the sequence (Q5S007 whole entry G2019S) above, with S2019G counted along it

As to `N[C@@H](Cc1ccc(O)c(O)c1)C(=O)O` [L-DOPA, levodopa], the initial response rates in data set [1] is recorded as around 90%.

`Oc1c2ccccc2c2c3c(cccc13)N=N2` [SP600125]: in data set [2], the “protection in the chronic MPTP mouse model” value is listed as “protective”.

In the case of `Cc1ccc(-c2ncn(-c3ccc(Nc4nccc(-c5cccc(N6CCOCC6)c5)n4)cc3)n2)cn1` [SR-3306], the IC50 (on CYP P450 2D6; on CYP P450 3A4; in data set [7]; at CYP P450 2E1; in data set [8]; at CYP P450 2C9) was above 50 µM in each case. Further, the 50% inhibitory concentration (IC50) on CYP P450 2B6, on CYP P450 1A2, on CYP P450 2C19, on CYP P450 2A6 and at CYP P450 2C8 was above 50 µM throughout. For the same molecule, the brain concentration in data set [3] (4 hr) was found to be 3000 nM; in data set [3] (24 hr), 230 nM. Further, the “brain concentration above the >90% neuroprotective concentration” value in data set [3] (8 hr) is 7 fold. For the same molecule, in data set [4], the “number of p-c-jun positive cells compared to MPTP treated mice” value was “dramatic decrease (four-fold)”. Also, the “phospho-c-jun signal by Western blot” value in data set [5] was “decrease in the phospho-c-jun signal”. In [6], the “protection of striatal DOPAC levels” value is “some protection”. Besides, the “protection of striatal dopamine levels” value in [6] is on record as “not able to demonstrate protection”. For the same molecule, the “protection of striatal homovanillic acid (HVA) levels” value in data set [6] was “not able to demonstrate protection”. The “inhibition of LRRK2” value in [9] is “not inhibited”. Further, the Kd at TYK2, at KIT, on KIT V559D and at PDGFR-β was below 1 µM each time. Also, the “number of kinases with any hit” value in the data set with 347 kinases was 35 out of the 347. Further, the “neuroprotective effect (TH-positive neurons)” value in data set [10] (300 nM) and in data set [10] (1000 nM) was “greater than 90%” each time. Besides, in data set [10] (1000 nM in the absence of MPP+), the “effect on number of TH-positive neurons, compound alone” value is “no effect compared to control”. The “p-c-jun levels in the ventral midbrain by ELISA” value was “no effect” in data set [11] (10 mg/kg oral); “statistically significant reduction” in data set [11] (20 mg/kg oral, p< 0.01); “statistically significant reduction” in data set [11] (30 mg/kg oral, p < 0.001). In addition, the plasma protein binding in data set [12] turned out to be 86%; in [13] it was 88%; in data set [17], 97%; in data set [18] it was 96%. The “P-glycoprotein (PGP) substrate” value at P-glycoprotein (PGP) is reported as “not a P-glycoprotein (PGP) substrate”. Further, the “inhibition of G2019S LRRK2” value at G2019S LRRK2 is “not inhibited”. For the same molecule, the microsomal stability amounted to 26 min in data set [14], 30 min in [15] and 28 min in data set [16]. In “Rat pharmacokinetics” (1 mg/kg i.v.), this molecule registered a clearance rate of 14 mL/min/kg. Further, the “oral bioavailability (%F)” value in “Rat pharmacokinetics” (2 mg/kg p.o. vs 1 mg/kg i.v.) came to 31%.

For `C#CCN[C@@H]1CCc2ccccc21` [rasagiline], the neuroprotective disease-modifying effects result in data set [19] (1 mg) is given as “possible disease-modifying effects”; in [19] (2 mg dose, 1176 subjects), “failed to show neuroprotective disease-modifying effects”.

By IC50 is commonly meant the concentration that gives 50% inhibition. Usually Kd stands for the free concentration of one partner at which half of the binding sites on the other are occupied at equilibrium, for simple one-to-one binding.

The values above are taken from publication PMC3110074 (ACS chemical neuroscience, 2011).
